# Measurements from different studies.
Compound,tested on,assay,system,conditions,measurement,result
O=C1CCC(N2C(=O)c3cccc(NCCc4cn(Cc5ccc(-c6nc7cc(-c8ccccc8)ccn7c6Nc6ccc(C(=O)O)cc6)cc5)nn4)c3C2=O)C(=O)N1 (stereo not drawn),MCF7,cell growth or viability,,72 h,CC50,108 µM
CCONC(=O)N1CCC[C@H](C(=O)NCc2nc(-c3ccccc3)cs2)C1,,metabolic stability,"human, liver microsomes",0.5 µM,microsomal CLint,10 µL/min/mg
O=C(Nc1ccc(S(=O)(=O)O)c2ccccc12)c1ccc(=O)oc1,TZM-bl,"cell growth or viability, resazurin",,,CC50,> 12.5 µM
Nc1ccn([C@@H]2O[C@H](CO)[C@@H](O)C2(F)F)c(=O)n1,MCF7,"cell growth or viability, MTT",,"0.625 µg/mL, 48 h",viability,68.6%
CC[C@@H](C)[C@@H](N)C(=O)OC[C@H]1O[C@@](C#N)(c2ccc3c(N)ncnn23)[C@H](O)[C@@H]1O,HEp-2,"cell growth or viability, CCK-8",,5 days,CC50,> 100 µM
C[C@H]1[C@@H](C(=O)NCc2nc(-c3ccc(C#N)cc3)cs2)CCCN1C(=O)[C@H]1CCO1,,metabolic stability,"male Sprague-Dawley rat, liver microsomes",0.5 µM,microsomal CLint,45 µL/min/mg
N#C[C@@]1(c2ccc3c(N)ncnn23)O[C@H](COC(=O)C2CCCCC2)[C@@H](O)[C@H]1O,HEp-2,"cell growth or viability, CCK-8",,5 days,CC50,44.7 µM
NCCOCC(=O)N1CCC[C@H](C(=O)NCc2nc(-c3ccc(C(F)(F)F)cc3)cs2)C1,,metabolic stability,"male Sprague-Dawley rat, liver microsomes",0.5 µM,microsomal CLint,< 3 µL/min/mg
CC(C)C(=O)OC[C@H]1O[C@@H](n2ccc(NO)nc2=O)[C@H](O)[C@@H]1O,HEp-2,"cell growth or viability, CCK-8",,5 days,CC50,50.1 µM
COCC(=O)N1CCC[C@H](C(=O)NCc2nc(-c3ccc(C#N)cc3)cs2)C1,,metabolic stability,"human, liver microsomes",0.5 µM,microsomal CLint,10 µL/min/mg
CCC(CC)COC(=O)[C@H](C)N[P@](=O)(OC[C@H]1O[C@@](C#N)(c2ccc3c(N)ncnn23)[C@H](O)[C@@H]1O)Oc1ccccc1,HEp-2,"cell growth or viability, CCK-8",,5 days,CC50,2.95 µM
COc1ccc2c(c1)CN(C(=O)CCN1CCC(Cc3ccccc3)CC1)CC[S@@+]2[O-],,,"male human, plasma","intravenous, 0.15 mg/kg, healthy volunteers",clearance,223 mL/min
